Experimental data taken from ChEMBL document CHEMBL1133253, “Improved antibacterial activities of coumarin antibiotics bearing 5',5'-dialkylnoviose: biological activity of RU79115” (Bioorg Med Chem Lett, 2000).
≈ marks a conversion by molar mass, not a printed value.

Tests used:
Mus musculus [1] = assay: Protective dose of orally administered compound against intraperitoneally-induced septicaemia model ( vancomycin resistant Enterococci faecium D3HM3 strain) in murine; format: functional; settings: po, read-out: PD50
How it was run: (§1)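 PD50 was measured in a murine septicaemia model, with infection induced intraperitoneally with the named Gram-positive strain. Test compound was given orally and the PD50 was calculated by the probit method.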

Mus musculus [2] = assay: Protective dose of orally administered compound against intraperitoneally-induced septicaemia model (Enterococci faecium D3HT7 strain) in murine; format: functional; settings: po, read-out: PD50
Mus musculus [3] = assay: Minimum inhibitory concentration of the subcutaneously administered compound evaluated against Staphylococcus aureus GO3 strain in mice (SC); format: functional
Mus musculus [4] = assay: Protective dose of orally administered compound against intraperitoneally-induced septicaemia model ( vancomycin resistant Enterococci faecium D3HT12 strain) in murine; format: functional; settings: po, read-out: PD50; how it was run: as §1
Mus musculus [5] = assay: Protective dose of subcutaneously administered compound against intraperitoneally-induced septicaemia model (Staphylococcus aureus GO3) in murine; format: functional; settings: sc, read-out: PD50
How it was run: (§2)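 Murine septicaemia was induced by intraperitoneal infection, and the compound was given subcutaneously. PD50 was derived by probit analysis.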

Mus musculus [6] = assay: Protective dose of subcutaneously administered compound against intraperitoneally-induced septicaemia model (Staphylococcus aureus HT-17) in murine; format: functional; settings: sc, read-out: PD50; how it was run: as §2
Mus musculus [7] = assay: Protective dose of orally administered compound against intraperitoneally-induced septicaemia model (Enterococci faecalis D2HT6 strain) in murine; format: functional; settings: po, read-out: PD50; how it was run: as §1
Mus musculus [8] = assay: Protective dose of subcutaneously administered compound against intraperitoneally-induced septicaemia model ([…] PW3 strain) in murine; format: functional; settings: sc, read-out: PD50; how it was run: as §2
Mus musculus [9] = assay: Minimum inhibitory concentration of the subcutaneously administered compound evaluated against […] PW3 strain in mice (SC); format: functional
Mus musculus [10] = assay: Minimum inhibitory concentration of the subcutaneously administered compound evaluated against Staphylococcus aureus HT-17 strain in mice (SC); format: functional
Mus musculus [11] = assay: Protective dose of orally administered compound against intraperitoneally-induced septicaemia model ( vancomycin resistant Enterococci faecium D3HM4 strain) in murine; format: functional; settings: po, read-out: PD50; how it was run: as §1
Staphylococcus aureus [12] = assay: Tested for in vitro antibacterial activity against Staphylococcus aureus 011 GO64 ofloxacin oxacillin erythromycin resistance phenotype; format: functional
Streptococcus pyogenes = assay: Tested for in vitro antibacterial activity against Streptococcus pyogenes O2A1UC1 phenotype; format: functional
Enterococcus faecium = assay: Tested for in vitro antibacterial activity against Enterococcus faecium 02D31P2 vancomycin teicoplanin erythromycin resistance phenotype; format: functional
Staphylococcus aureus [13] = assay: Tested for in vitro antibacterial activity against Staphylococcus aureus 011 HT3 phenotype; format: functional
Staphylococcus aureus [14] = assay: Tested for in vitro antibacterial activity against Staphylococcus aureus 011 HT1 novobiocin resistance phenotype; format: functional
[15] = test system: Staphylococcus epidermidis; assay: Tested for in vitro antibacterial activity against Staphylococcus epidermidis 012GO42 oxacillin resistance phenotype; format: functional
Staphylococcus aureus [16] = assay: IC50 was determined for gyrase B of Staphylococcus aureus against novobiocin (0.5 mg/mL) as reference; IC50nov/IC50comp

Compound | ED50 (Mus musculus [1]) [mg/kg] | ED50 (Mus musculus [2]) [mg/kg] | MIC (Mus musculus [3]) [µg/mL] | ED50 (Mus musculus [4]) [mg/kg] | ED50 (Mus musculus [5]) [mg/kg] | ED50 (Mus musculus [6]) [mg/kg] | ED50 (Mus musculus [7]) [mg/kg] | ED50 (Mus musculus [8]) [mg/kg] | MIC (Mus musculus [9]) [µg/mL] | MIC (Mus musculus [10]) [µg/mL] | ED50 (Mus musculus [11]) [mg/kg] | MIC (Staphylococcus aureus [12]) [µg/mL] | MIC (Streptococcus pyogenes) [µg/mL] | MIC (Enterococcus faecium) [µg/mL] | MIC (Staphylococcus aureus [13]) [µg/mL] | MIC (Staphylococcus aureus [14]) [µg/mL] | MIC [15] [µg/mL] | Ratio (Staphylococcus aureus [16])
CC(=O)NC[C@H]1CN(c2ccc(N3CCOCC3)c(F)c2)C(=O)O1 [LINEZOLID] | 2.1 | 2.4 | 2.5 (≈ 7.41 µM) | 1.8 | 8.7 | 5.8 | 4.2 | 3 | 1.2 (≈ 3.56 µM) | 1.2 (≈ 3.56 µM) | 8.6 | – | – | – | – | – | – | –
C#CCONC(=O)O[C@H]1[C@@H](O)[C@H](Oc2ccc3c(=O)c(/C(C)=N/OC)c(O)oc3c2C)OC(C)(C)[C@@H]1OC | – | – | – | – | – | – | – | – | – | – | – | 0.16 (≈ 0.299 µM) | 0.6 (≈ 1.12 µM) | 2.5 (≈ 4.68 µM) | 0.16 (≈ 0.299 µM) | 5 (≈ 9.35 µM) | 0.08 (≈ 0.15 µM) | 12.5
CO[C@@H]1[C@@H](OC(N)=O)[C@@H](O)[C@H](Oc2ccc3c(O)c(NC(=O)c4ccc(O)c(CC=C(C)C)c4)c(=O)oc3c2C)OC1(C)C [NOVOBIOCIN] | – | – | – | – | – | – | – | – | – | – | – | – | 0.3 (≈ 0.49 µM) | 0.6 (≈ 0.979 µM) | < 0.04 | 10 (≈ 16.3 µM) | < 0.04 | 1
CO[C@@H]1[C@@H](OC(=O)c2ccc(C)[nH]2)[C@@H](O)[C@H](Oc2ccc3c(O)c(NC(=O)c4ccc(O)c(CC=C(C)C)c4)c(=O)oc3c2Cl)OC1(C)C [CHLOROBIOCIN] | – | – | – | – | – | – | – | – | – | – | – | – | < 0.04 | < 0.04 | < 0.04 | 0.6 (≈ 0.861 µM) | – | 1.7
C#CCONC(=O)O[C@H]1[C@@H](O)[C@H](Oc2ccc3c(O)c(/C(C)=N/OC)c(=O)oc3c2C)O[C@@](C)(CC)[C@@H]1OC | – | – | – | – | – | – | – | – | – | – | – | – | 0.08 (≈ 0.146 µM) | 0.15 (≈ 0.273 µM) | < 0.04 | 0.3 (≈ 0.547 µM) | < 0.04 | 11.1
